Test results published in ChEMBL document CHEMBL1141286, “Benzochromenones from the marine crinoid Comantheria rotula inhibit hypoxia-inducible factor-1 (HIF-1) in cell-based reporter assays and differentially suppress the growth of certain tumor cell lines” (J Nat Prod, 2007).

Key:
[1] = system: HOP-62; assay: Growth inhibition of human HOP62 cells; type: functional
[2] = system: HL-60; assay: Growth inhibition of human HL60 cells; type: functional; conditions: for TGI: read-out: Log TGI (converted)
[3] = system: SNB-19; assay: Growth inhibition of human SNB19 cells; type: functional; conditions: for TGI: read-out: Log TGI (converted)
[4] = system: MDA-MB-435; assay: Growth inhibition of human MDA-MB-435 cells; type: functional; conditions: for TGI: read-out: Log TGI (converted)
[5] = system: CAKI-1; assay: Growth inhibition of human CAKI1 cells; type: functional; conditions: for TGI: read-out: Log TGI (converted)
[6] = system: UO-31; assay: Growth inhibition of human UO31 cells; type: functional; conditions: for TGI: read-out: Log TGI (converted)
[7] = system: MDA-MB-231; assay: Growth inhibition of human MDA-MB-231 cells; type: functional; conditions: for TGI: read-out: Log TGI (converted)
[8] = system: Hs-578T; assay: Growth inhibition of human HS578T cells; type: functional
[9] = system: SN12C; assay: Growth inhibition of human SN12C cells; type: functional; conditions: for TGI: read-out: Log TGI (converted)
[10] = system: MOLT-4; assay: Growth inhibition of human MOLT4 cells; type: functional; conditions: for CC50: read-out: Log LC50 (the source's name) (converted); for TGI: read-out: Log TGI (converted)
[11] = Inhibition of HIF1 activation in PC3 cells by TK-luciferase assay; type: cell-based; conditions: Homo sapiens, PC-3
Method in brief: (§1)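 HIF-1 reporter (pHRE-TK-Luc) assays in transfected PC-3 or T47D cells; HIF-1 induced by hypoxia or by the hypoxia mimetic 1,10-phenanthroline (10 μM); compounds at half-log concentrations; luciferase activity measured; IC50 from experiments in triplicate.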

[12] = system: OVCAR-5; assay: Growth inhibition of human OVACAR5 cells; type: functional; conditions: for TGI: read-out: Log TGI (converted)
[13] = system: BT-549; assay: Growth inhibition of human BT549 cells; type: functional; conditions: for TGI: read-out: Log TGI (converted)
[14] = system: NCI-H226; assay: Growth inhibition of human NCI-H226 cells; type: functional; conditions: for CC50: read-out: Log LC50 (the source's name) (converted); for TGI: read-out: Log TGI (converted)
[15] = system: RXF 393; assay: Growth inhibition of human RXF393 cells; type: functional; conditions: for TGI: read-out: Log TGI (converted)
[16] = system: LOX IMVI; assay: Growth inhibition of human LOXIMVI cells; type: functional; conditions: for TGI: read-out: Log TGI (converted)
[17] = system: NCI-H23; assay: Growth inhibition of human NCI-H23 cells; type: functional; conditions: for CC50: read-out: Log LC50 (the source's name) (converted); for TGI: read-out: Log TGI (converted)
[18] = system: NCI-H322M; assay: Growth inhibition of human NCI-H322M cells; type: functional; conditions: for CC50: read-out: Log LC50 (the source's name) (converted); for TGI: read-out: Log TGI (converted)
[19] = system: K562; assay: Growth inhibition of human K562 cells; type: functional; conditions: for CC50: read-out: Log LC50 (the source's name) (converted); for TGI: read-out: Log TGI (converted)
[20] = system: TK-10; assay: Growth inhibition of human TK10 cells; type: functional; conditions: for TGI: read-out: Log TGI (converted)
[21] = system: HCC 2998; assay: Growth inhibition of human HCC2998 cells; type: functional; conditions: for CC50: read-out: Log LC50 (the source's name) (converted); for TGI: read-out: Log TGI (converted)
[22] = target: Hypoxia inducible factors; HIF-1-alpha, HIF-2-alpha (Homo sapiens, UniProt Q16665+Q99814); assay: Inhibition of HIF1 activation in human T47D cells by TK-luciferase assay; type: cell-based; method in brief: as §1
[23] = system: U-251; assay: Growth inhibition of human U251 cells; type: functional; conditions: for TGI: read-out: Log TGI (converted)
[24] = system: SNB-75; assay: Growth inhibition of human SNB75 cells; type: functional; conditions: for TGI: read-out: Log TGI (converted)

## CCCc1cc(=O)c2c(OC)c3c(OC)cc(OC)cc3cc2o1
[1]
  GI50: 57.5 µM
[1]; read-out: Log LC50 (the source's name) (converted)
  CC50: > 100 µM
[1]; read-out: Log TGI (converted)
  TGI: > 100 µM
[2]
  GI50: 42.7 µM
  LC50: > 100 µM
  TGI: > 100 µM
[3]
  GI50: > 100 µM
  LC50: > 100 µM
  TGI: > 100 µM
[4]
  GI50: 97.7 µM
  LC50: > 100 µM
  TGI: > 100 µM
[5]
  GI50: > 100 µM
  LC50: > 100 µM
  TGI: > 100 µM
[6]
  GI50: 42.7 µM
  LC50: > 100 µM
  TGI: > 100 µM
[7]
  GI50: 25.7 µM
  LC50: > 100 µM
  TGI: > 100 µM
[8]
  GI50: 33.1 µM
  LC50: > 100 µM
[8]; read-out: Log TGI (converted)
  TGI: > 100 µM
[9]
  GI50: > 100 µM
  LC50: > 100 µM
  TGI: > 100 µM
[10]
  GI50: > 100 µM
  CC50: > 100 µM
  TGI: 30.2 µM
[11]
  IC50: > 10 µM
[12]
  GI50: > 100 µM
  LC50: > 100 µM
  TGI: > 100 µM
[13]
  GI50: 66.1 µM
  LC50: > 100 µM
  TGI: > 100 µM
[14]
  GI50: > 100 µM
  CC50: > 100 µM
  TGI: > 100 µM
[15]
  GI50: > 100 µM
  LC50: > 100 µM
  TGI: > 100 µM
[16]
  GI50: 69.2 µM
  LC50: > 100 µM
  TGI: > 100 µM
[17]
  GI50: > 100 µM
  CC50: > 100 µM
  TGI: > 100 µM
[18]
  GI50: > 100 µM
  CC50: > 100 µM
  TGI: > 100 µM
[19]
  GI50: 39.8 µM
  CC50: > 100 µM
  TGI: > 100 µM
[20]
  GI50: 37.2 µM
  LC50: > 100 µM
  TGI: > 100 µM
[21]
  GI50: > 100 µM
  CC50: > 100 µM
  TGI: > 100 µM
[22]
  IC50: 3.9 µM
[23]
  GI50: > 100 µM
  LC50: > 100 µM
  TGI: > 100 µM
[24]
  GI50: 74.1 µM
  LC50: > 100 µM
  TGI: > 100 µM

## COc1cc(O)cc2cc3oc(C)cc(=O)c3c(O)c12
[2]
  GI50: 20.9 µM
  LC50: 83.2 µM
  TGI: 41.7 µM
[3]
  GI50: 32.4 µM
  LC50: > 100 µM
  TGI: > 100 µM
[4]
  GI50: 27.5 µM
  LC50: > 100 µM
  TGI: > 100 µM
[5]
  GI50: 42.7 µM
  LC50: > 100 µM
  TGI: > 100 µM
[6]
  GI50: 5.13 µM
  LC50: > 100 µM
  TGI: 37.2 µM
[7]
  GI50: 17.8 µM
  LC50: > 100 µM
  TGI: > 100 µM
[8]
  GI50: 0.589 µM
  LC50: > 100 µM
[9]
  GI50: 32.4 µM
  LC50: > 100 µM
  TGI: > 100 µM
[10]
  GI50: 17.8 µM
  CC50: > 100 µM
  TGI: 51.3 µM
[11]
  IC50: 3.3 µM
[12]
  GI50: 46.8 µM
  LC50: > 100 µM
  TGI: > 100 µM
[13]
  GI50: 20.4 µM
  LC50: > 100 µM
  TGI: > 100 µM
[14]
  GI50: 22.4 µM
  CC50: > 100 µM
  TGI: > 100 µM
[15]
  GI50: 20.4 µM
  LC50: > 100 µM
  TGI: 53.7 µM
[16]
  GI50: 18.2 µM
  LC50: > 100 µM
  TGI: 52.5 µM
[17]
  GI50: 24.5 µM
  CC50: > 100 µM
  TGI: 83.2 µM
[18]
  GI50: 26.9 µM
  CC50: > 100 µM
  TGI: 95.5 µM
[19]
  GI50: 14.8 µM
  CC50: > 100 µM
  TGI: 49 µM
[20]
  GI50: 20.4 µM
  LC50: > 100 µM
  TGI: 61.7 µM
[21]
  GI50: 24.5 µM
  CC50: > 100 µM
  TGI: 64.6 µM
[22]
  IC50: 3.4 µM
[23]
  GI50: 33.1 µM
  LC50: > 100 µM
  TGI: > 100 µM
[24]
  GI50: 46.8 µM
  LC50: > 100 µM
  TGI: > 100 µM
